Compound activity as filed in PubChem BioAssay.
Rows were chosen to be rich in hits. Some 2.9% of all compounds tested hit in one or more screens of this group.
OX1R antag-1 – human HCRTR1 antagonism | CHO/OX1R cells, Fluo-8 calcium fluorescence, orexin A | inhibition, % at 5 µM | 330,000 tested, 0.43% active | AID 434989;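 active = inhibition above its plate's threshold, mean inhibition of all tested compounds on the plate plus 3 SD, cut at about 37% in these data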;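 also: 0% = orexin A challenge wells and 100% = SB-334867-A antagonist wells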
Target sequence (O43613 whole entry, looked up): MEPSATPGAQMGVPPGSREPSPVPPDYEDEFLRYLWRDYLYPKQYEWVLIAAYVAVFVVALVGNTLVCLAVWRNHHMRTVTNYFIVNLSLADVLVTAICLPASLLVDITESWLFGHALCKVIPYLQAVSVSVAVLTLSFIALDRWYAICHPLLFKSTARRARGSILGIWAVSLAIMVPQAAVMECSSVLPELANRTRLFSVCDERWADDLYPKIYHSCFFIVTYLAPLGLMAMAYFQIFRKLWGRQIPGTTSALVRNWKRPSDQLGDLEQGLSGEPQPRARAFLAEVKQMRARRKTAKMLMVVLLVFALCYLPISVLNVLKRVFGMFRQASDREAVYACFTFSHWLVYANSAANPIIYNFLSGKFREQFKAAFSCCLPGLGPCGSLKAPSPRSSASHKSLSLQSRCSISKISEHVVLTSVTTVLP
CHO parental Ca – counter-screen: ATP calcium response change in parental CHO cells; parental CHO-K1, ATP-induced calcium, Fluo-8 fluorescence; inhibition, % at 5.6 µM; 330,000 tested, 0.63% active; AID 463079;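 active = inhibition above that plate's mean sample inhibition plus 3 SD, cut at about 26% in these data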;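 also: 0% = ATP-challenged DMSO wells and 100% = DMSO wells without ATP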
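Material: Parental CHO cells | Reagent: ATP | Compound dosing: Single nominal dose of 5.6 µM per compound | Detection: Intracellular calcium via Fluo-8 no-wash fluorescent dye | Read-out: % inhibition of ATP-induced calcium mobilization | Benchmarks: Low control ATP plus DMSO, high control DMSO only | Replicates: Singlicate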
M1 ag parental – nonselective activator or artifact in parental CHO-K1 cells. activation, % at 3 µM. Fluo-8 calcium fluorescence; scaled to maximal ATP response, vehicle zero. 360,000 tested, 0.48% active. AID 602248; in the data active = activation above about 15%;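 also: untransfected CHO-K1 host cells lacking M1 receptor as counterscreen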
OX1R antag-2 – OX1R (human) antagonism | O43613 | OX1R-expressing cells, FRET antagonist read-out | inhibition, % at 6.6 µM | 330,000 tested, 1.8% active; in the data active = inhibition mostly above about 38%, no sharp cut-off; inactive = mostly below about 40%;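 also: 0% = agonist challenge alone and 100% = reference antagonist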
CHO-K1 Ca PAM – counter-screen for M1 PAMs: effect in parental CHO-K1 cells; activation, % at 3 µM; ATP EC20, Fluo-8 calcium fluorescence; 0% at ATP EC20, 100% at ATP max; 360,000 tested, 0.02% active;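 active = activation above the run cutoff, the mean activation of all test compounds plus 3 SD, cut at about 40% in these data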;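 also: peak over basal fluorescence ratio in a 140 s read after ATP addition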
CHO-K1 Ca antag – M1 antagonist counterscreen hit in parental CHO-K1 cells; inhibition, % at 3 µM; ATP-induced calcium, Fluo-8 fluorescence; 360,000 tested, 0.6% active;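 active = inhibition above a per-plate cutoff, the plate's mean sample inhibition plus 3 SD, cut at about 24% in these data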;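 also: 0% = DMSO plus EC80 ATP and 100% = DMSO alone without ATP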
The depositor's hits bear a star; nt = no result given.

SMILES	OX1R antag-1	CHO parental Ca	M1 ag parental	OX1R antag-2	CHO-K1 Ca PAM	CHO-K1 Ca antag
C#CCOC(=O)CCCNc1ccc([N+](=O)[O-])cc1[N+](=O)[O-]	-21	7	2	46*	-7	15
O=C(NCC(O)c1nc2ccccc2[nH]1)c1cc([N+](=O)[O-])ccc1F (centres undefined)	nt	nt	0	nt	6	0
CCOc1ccc2nc3ccc4[nH]onc4c3c2c1	43	-8	0	44*	-7	16
Cc1cc(F)ccc1-c1cc(C(=O)NCc2ccc(C(F)(F)F)cc2)[nH]n1	nt	nt	16*	nt	26	3
CC(OC(=O)c1cc(S(=O)(=O)N(C)c2ccccc2)ccc1Cl)C(=O)Nc1ccc2c(c1)OCCO2 (centres undefined)	-16	-5	1	46*	18	-3
CC(=O)Nc1ccc(NC(=O)CSc2nnc(NC(=O)C3CC(=O)N(c4ccc(F)cc4)C3)s2)cc1 (centres undefined)	3	7	1	4	4	-8
COc1ccc(/C=N/NC(=O)c2nn(-c3ccc(Cl)cc3)c(=O)c3c(N)scc23)cc1	-14	-8	0	52*	3	4
Cc1c(-n2cc(C(=O)c3cc(F)ccc3O)cc(C#N)c2=O)c(=O)n(-c2ccccc2)n1C	-24	-20	4	19	18	-3
O=c1c(-c2ccc(Oc3ccccc3)cc2)[n+]([O-])c2ccccc2n1OCc1ccccn1	-29	-18	0	17	23	-5
NN1C(=O)c2cccc3c(C(=O)O)ccc(c23)C1=O	-7	-10	0	58*	20	-6
O=C1c2ccccc2C(=O)C1c1ccnc2ccccc12	-13	-4	0	69*	8	4
Cc1ccc(C(=O)NCCN2CCOCC2)cc1Cl	-7	-13	3	6	12	-11
O=C(O)CC(Cc1ccccc1)c1ccc2c(c1)OCO2 (centres undefined)	-4	3	0	12	-10	33*
COc1cc(CN2C(=O)C(C)ON=C2c2ccccc2F)cc(OC)c1 (centres undefined)	nt	nt	0	nt	-10	9
COc1cc(C#Cc2c(C=O)n(C)c3ccccc23)cc(OC)c1	-5	-11	0	1	-1	-4
O=C(Nc1ccon1)c1cc(-c2ccccc2)nc2ccccc12	-12	-26	5	21	17	1
O=C(O)/C=C/C(=O)Nc1ccc(C(=O)c2ccccc2)cc1	9	0	0	1	-12	-4
C1=C(c2ccc(-c3ccccc3)cc2)Nc2ncnn2C1c1ccco1 (centres undefined)	nt	nt	38*	nt	-11	29*
Cc1cc(-c2nnc(-c3cccc(Cl)c3)o2)no1	-7	-3	18*	6	13	2
CCOC(=O)C1CCN(C(=O)c2ccc(OCC(=O)Nc3cccc(C(F)(F)F)c3)c(OC)c2)CC1	45*	45*	13	14	-15	17
CCN1C(=O)[C@H]2[C@@H](c3ccc(-c4ccc(F)cc4)cc3)N[C@@](CC(C)C)(C(=O)OC)[C@H]2C1=O	-24	-16	0	18	10	-9
CC(=O)Nc1ccc(S(=O)(=O)O)c(OC(C)=O)c1	nt	nt	1	nt	6	-10
COc1ccc(CNC(=O)c2sc(=O)n(Cc3ccccc3C)c2C)cc1	nt	nt	17*	nt	-9	6
Cc1cc(Nc2cccc(Cl)c2)nc(-c2ccccc2O)n1	7	5	6	12	9	43*
Cn1ncc([N+](=O)[O-])c1C(=O)NC1CCCCC1	-2	-8	0	8	15	-3
SMILES	OX1R antag-1	CHO parental Ca	M1 ag parental	OX1R antag-2	CHO-K1 Ca PAM	CHO-K1 Ca antag
CCn1nccc1NC(=O)c1csc([C@@H]2C[C@H](O)[C@@H](CO)O2)n1	nt	nt	0	nt	7	0
CCOC(=O)c1ccccc1NC(=O)COC(=O)CN1C(=O)NC2(CCCC2)C1=O	-12	-7	1	1	-15	10
Cc1cccc2sc(N3CCN(C(=O)c4cccs4)CC3)nc12	-7	-4	10	32	-17	13
Cc1c(C(=O)NCc2ccc3c(c2)OCCO3)sc(=O)n1Cc1ccc(S(=O)(=O)N(C)C)cc1	nt	nt	6	nt	-5	5
Cc1cc(NC(=O)CSc2nnc(-c3ccccc3)n2Cc2ccco2)no1	-35	-21	0	21	0	-10
CC(C)c1ccc(NC(=O)C2(C)Cc3c(-c4ccc(C(N)=O)cc4)ccnc3O2)cc1 (centres undefined)	nt	nt	0	nt	-9	-7
O=C(NC(=S)Nc1ccccc1N1CCN(C(=O)c2ccccc2)CC1)c1ccccc1F	-8	-24	0	-2	-12	-1
Nc1nc(N)nc(-c2ccccc2O)n1	-7	-14	1	30	17	-3
C/C(=N\Nc1cccc([N+](=O)[O-])c1)c1cc(F)ccc1O	27	-9	0	68*	17	10
O=[N+]([O-])c1cnn2cc(Br)cnc12	-14	2	0	74*	10	-7
C/C(=N\NC(=O)CCC(=O)Nc1ccc(C)c(C)c1)c1cccs1	-20	8	1	23	13	1
Cc1onc(-c2ccccc2Cl)c1C(=O)Nc1ccc(-c2cn3cccnc3n2)cc1	5	-8	5	46*	12	-1
O=C(NN=Cc1ccc(F)cc1)c1ccccc1NS(=O)(=O)c1cccs1	-6	-6	2	25*	-14	17
CCOc1cc(/C=C(\C#N)C(=O)Nc2ccc(S(N)(=O)=O)cc2)ccc1OCCN1CCOCC1	1	-7	1	-2	4	-3
O=c1c(Cl)c(Cl)cnn1Cc1nnc(-c2ccccc2Br)o1	nt	nt	71*	nt	-7	95*
COc1cc(C(=O)NCCNc2nc3cc(C)ccc3cc2C#N)cc(OC)c1OC	-16	-17	0	54*	9	9
CCN(c1ccc(NC(=O)COC(=O)c2ccc([N+](=O)[O-])o2)cc1)C(C)C	-22	-1	1	10	-11	1
Cc1ccc(OCCn2cc(/C(N)=N/O)c3ccccc32)cc1C	-22	-17	0	17	-9	28*
Cc1ccc(S(=O)(=O)Nc2ccc(SC(F)F)cc2)c(C)c1	2	43*	1	-12	13	-8
CN1N=C(C(C)(C)C)CSC1=Nc1ccccc1	3	0	0	5	7	-15
O=C(Nc1ccc(N2CCCC2)c(Cl)c1)c1ccc([N+](=O)[O-])cc1	-31	3	0	20	3	-2
O=C(NCC1CCCO1)c1cccc2c1C(=O)c1ccc(N3CCC(Cc4ccccc4)CC3)cc1S2(=O)=O (centres undefined)	38	16	17*	20	-3	12
CN1C(=O)S/C(=C/c2cccnc2)C1=O	1	-2	1	65*	19	-13
